Hsp70 act = transcriptional activators of Hsp70. HeLa Hsp70 promoter luciferase reporter, luminescence; scaled: vehicle 0, proteasome-inhibitor control 100%. activation, % at 10 µM. hit rate 0.04% among 200,000. AID 1203;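 active means activation above the mean across all tested compounds plus 3 SD, cutoff set per campaign, cut at about 5.5% in these data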
TLR4 MyD88 comp = inhibitors of human TLR4-MyD88 binding. O00206+Q99836. HeLa CL3-4 TLR4/MyD88 BLA complementation, FRET ratio. inhibition, % at 8.4 µM. hit rate 0.18% among 200,000; in the data active means inhibition above about 25%
TLR9-MyD88 inh = TLR9-MyD88 interaction inhibition; AID 504734; CHO BLA complementation TLR9-MyD88, CCF4 FRET ratio; Q9NR96+Q99836; hit rate 0.21% among 340,000; inhibition, % at 4.98 µM;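 active means inhibition above the mean over all tested compounds plus 3 SD, cut at about 21% in these data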
MT stabilizer = microtubule stabilization, imaging screen | HeLa tubulin immunostaining HCS, 24 h; share of cells brighter than vehicle mean+2SD | % tubulin-high responders, % at 10 µM | hit rate 0.83% among 200,000;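 active means plate Z-score above 3 for both tubulin-high and condensed-nucleus cell shares, with cell loss under 80%, at 10 µM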;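 further: anti alpha tubulin signal scored within the nucleus-defined area of each cell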
bCat nuc transl = alters nuclear translocation of beta-catenin in HeLa cells; immunofluorescence imaging; nuclear translocation activity, % at 5 µM; hit rate 0.3% among 190,000; AID 1665;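 active means nuclear translocation activity above 50% at 5 µM, with a well cell count of 50 or more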;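 further: per-cell ratio of nuclear to cytoplasmic median beta-catenin stain intensity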
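Signal – beta-catenin immunofluorescence imaging with DAPI · Test system – human HeLa cell line · Dosing – 5 µM primary single dose, 0.1% DMSO, 0.02–20 µM confirmation series · Measure – % activation, nuclear-to-cytoplasmic median beta-catenin signal ratio per cell · Incubation – 24 h compound exposure at 37°C, 5% CO2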
NOD2-RIPK2 inh = blocks binding of human NOD2 to RIPK2; O43353; hit rate 0.38% among 360,000; AID 624267; CHO BLA complementation NOD2-RIPK2, CCF4 ratio; inhibition, % at 4.98 µM; in the data active means inhibition above about 21%
TLR9-MyD88 conf = TLR9-MyD88 interaction inhibition, confirmation; shares compounds with TLR9-MyD88 inh; CHO TLR9/MyD88 BLA complementation, CCF4 FRET ratio; inhibition, % at 4.98 µM; hit rate 51% among 680;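 active means mean inhibition across three repeats above about 21% taken from the earlier screen, limit read from the data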;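 further: blue over green emission ratio reports constitutive TLR9 MyD88 association via BLA complementation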
Target sequence (Q9NR96 whole entry, looked up): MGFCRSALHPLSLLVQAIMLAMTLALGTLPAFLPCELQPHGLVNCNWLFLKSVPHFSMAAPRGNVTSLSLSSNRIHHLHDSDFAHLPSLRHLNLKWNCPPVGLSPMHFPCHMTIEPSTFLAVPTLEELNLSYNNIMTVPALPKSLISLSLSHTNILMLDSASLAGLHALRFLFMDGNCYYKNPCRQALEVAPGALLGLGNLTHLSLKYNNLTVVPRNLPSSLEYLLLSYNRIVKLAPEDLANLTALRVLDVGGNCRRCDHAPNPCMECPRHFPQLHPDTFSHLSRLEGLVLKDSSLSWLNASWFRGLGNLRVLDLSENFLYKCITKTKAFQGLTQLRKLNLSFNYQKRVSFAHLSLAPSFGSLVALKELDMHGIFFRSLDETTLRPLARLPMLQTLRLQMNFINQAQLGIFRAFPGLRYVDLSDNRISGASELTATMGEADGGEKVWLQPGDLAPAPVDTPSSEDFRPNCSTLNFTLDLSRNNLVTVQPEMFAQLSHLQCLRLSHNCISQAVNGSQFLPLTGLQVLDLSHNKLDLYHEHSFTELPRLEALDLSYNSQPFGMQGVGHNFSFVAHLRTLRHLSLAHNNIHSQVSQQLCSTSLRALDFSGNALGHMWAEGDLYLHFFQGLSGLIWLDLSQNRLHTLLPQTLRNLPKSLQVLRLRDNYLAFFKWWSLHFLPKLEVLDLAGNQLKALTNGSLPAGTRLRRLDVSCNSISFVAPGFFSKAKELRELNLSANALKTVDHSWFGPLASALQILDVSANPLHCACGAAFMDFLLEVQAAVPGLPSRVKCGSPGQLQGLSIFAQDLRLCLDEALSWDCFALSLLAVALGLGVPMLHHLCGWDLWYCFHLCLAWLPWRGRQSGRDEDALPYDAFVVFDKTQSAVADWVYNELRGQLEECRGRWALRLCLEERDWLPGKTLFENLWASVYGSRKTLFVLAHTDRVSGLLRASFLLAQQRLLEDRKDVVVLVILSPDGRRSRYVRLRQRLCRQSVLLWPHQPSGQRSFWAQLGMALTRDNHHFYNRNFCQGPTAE
BLA counter-1 = counter-screen for TLR9-MyD88 inhibitors: non-selective beta-lactamase inhibitors; shares compounds with TLR9-MyD88 inh; CHO-BLA cells, CCF4 FRET ratio, BLA reporter; inhibition, % at 4.98 µM; hit rate 7% among 680; AID 540251;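 active means mean inhibition above a 50% cutoff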;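 further: counterscreen of TLR9-MyD88 hits on CMV-driven BLA in CHO-K1 cells; higher means less blue over green ratio so more BLA blockade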
TLR9 CHO cytotox = counter-screen for TLR9-MyD88 inhibitors: cytotoxicity in CHO cells | hit rate 39% among 680 | luminescence | shares compounds with TLR9-MyD88 inh | inhibition, % at 4.98 µM; in the data active means inhibition above about 11%
NOD2-RIPK2 conf = confirmation of human NOD2-RIPK2 interaction inhibitors | shares compounds with NOD2-RIPK2 inh | CHO cells, NOD2-RIPK2 BLA complementation, CCF4 FRET | inhibition, % at 4.98 µM | hit rate 70% among 1,200;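 active means mean inhibition across replicates above a set limit taken from the earlier primary screen, cut at about 21% in these data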
BLA counter-2 = hits BLA reporter in NOD2-RIPK2 inhibitor counterscreen | inhibition, % at 4.98 µM | CHO BLA reporter, CCF4 FRET ratio | shares compounds with NOD2-RIPK2 inh | hit rate 57% among 1,200;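 active means mean inhibition above the low-control mean inhibition plus three low-control SD, cut at about 11% in these data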
Numbers stand for hits; 0 = inactive; - = not tested or not shown. This is a sample that favours compounds with a hit; in the whole collection about 1% have one here.

SMILES	Hsp70 act	TLR4 MyD88 comp	TLR9-MyD88 inh	MT stabilizer	bCat nuc transl	NOD2-RIPK2 inh	TLR9-MyD88 conf	BLA counter-1	TLR9 CHO cytotox	NOD2-RIPK2 conf	BLA counter-2
COc1ccccc1NC(=O)N(Cc1ccco1)Cc1cc2cccc(C)c2[nH]c1=O	0	0	0	0	0	0	-	-	-	-	-
CCOC(=O)c1sc2nc(N3CCOCC3)c3c(c2c1N)CCCC3	0	0	0	0	0	0	-	-	-	-	-
NC(=O)CSc1ncc(-c2ccc([N+](=O)[O-])cc2)[nH]1	0	0	0	0	0	0	-	-	-	-	-
CCCCN(C)CC(O)Cn1cc(/C=C/C(=O)c2ccc(C)cc2)c2ccccc21 (stereo unspecified)	-	-	0	-	-	32	-	-	-	44	41
Cc1ccc(S(=O)(=O)N2CCC[C@H]2C(=O)NCc2ccccc2Cl)cc1	-	-	0	-	-	0	-	-	-	-	-
COc1ccc([C@@H]2C[C@H]3[C@@H](CN2S(=O)(=O)c2ccccc2)C(=O)C[C@@H](c2ccc(C)cc2)N3S(=O)(=O)c2ccc(C)cc2)cc1	-	-	0	-	-	0	-	-	-	-	-
CS(=O)(=O)c1sc(C#N)c2c1C(=O)CC(c1ccccc1)C2 (stereo unspecified)	-	-	58	-	0	99	53	0	100	94	36
Cc1cccc(CS(=O)(=O)c2ncc(Cl)c(C(=O)NCc3ccccc3)n2)c1	-	-	0	-	-	57	-	-	-	69	15
COC(=O)c1cc(-c2ccc(C)o2)nc2ccccc12	0	0	0	0	0	0	-	-	-	-	-
CC1=NNC(=O)/C1=C\c1cn(-c2ccccc2)nc1-c1ccccc1	0	0	0	0	0	54	-	-	-	60	0
Cc1onc(-c2c(Cl)cccc2Cl)c1C(=O)N1CCN(c2ccc(F)cc2)CC1	-	-	0	-	-	0	-	-	-	-	-
O=C1CCC(=O)N1c1nc2n(n1)C(c1ccccc1)C=C(c1ccc(Br)cc1)N2 (stereo unspecified)	0	0	0	0	0	39	-	-	-	0	12
O=c1c(O)c(-c2cccs2)oc2ccccc12	0	0	21	0	0	29	0	0	0	41	38
Cc1ccc(C2CC(c3ccccc3)=NN2C(=S)Nc2ccccc2)o1 (stereo unspecified)	0	0	0	50	-	48	-	-	-	0	0
O=c1oc(-c2ccccc2)cc(Cl)c1Cl	-	-	0	-	-	60	-	-	-	57	0
CCCCCOc1ccc(/C(C)=N/NC2=NCCN2)cc1	-	-	0	-	-	0	-	-	-	-	-
N/C(=N\OC(=O)CC1CCCCC1)c1ccc(Cl)cc1	-	-	0	-	-	0	-	-	-	-	-
CCOC(=O)C1(C)CCN1C(=O)/C=C/c1ccccc1 (stereo unspecified)	-	-	-	-	-	21	-	-	-	0	0
CC(C)(C)OC(=O)NCCCCCNC(=O)c1[nH]cnc1C(=O)N[C@@H](Cc1ccccc1)C(=O)OC(C)(C)C	-	-	0	-	-	31	-	-	-	0	0
Cc1ccccc1C(=O)N=c1ccn(-c2nc3ccccc3nc2NS(=O)(=O)c2ccc(F)cc2)cc1	-	-	0	-	-	0	-	-	-	-	-
CN(C)c1ccc(/C=C/c2nc3ccccc3c(=O)n2CCO)cc1	-	-	45	-	-	35	0	0	0	0	28
OC[C@@H]1[C@@H](c2ccc(Cl)cc2)C(c2ccccc2)=NN1c1ccccc1	-	-	0	-	-	0	-	-	-	-	-
CCOC(=O)c1c(CN2CCNCC2)nc2ccc(Cl)cc2c1-c1ccccc1	-	-	0	-	-	21	-	-	-	0	0
O=C(OC1CCOC1=O)C1CCN(S(=O)(=O)c2c(Cl)cccc2Cl)CC1 (stereo unspecified)	-	-	0	-	-	0	-	-	-	-	-

From PubChem BioAssay
